From ChEMBL document CHEMBL2401619, “Novel small molecule inhibitors targeting the "switch region" of bacterial RNAP: structure-based optimization of a virtual screening hit” (Eur J Med Chem, 2013)
Values after ≈ are worked out from the molar mass of the structure shown.

Key:
[1] = system: Escherichia coli; test: Antibacterial activity against Escherichia coli expressing ToLC mutant assessed as growth inhibiiton after 18 hrs; type: functional
Method in brief: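 E. coli TolC (efflux-defective) in LB, start OD600 0.03, compounds predissolved in DMSO (max 1% final); serial dilutions, final 0.02–100 µg/mL, each concentration in duplicate. OD read at compound addition and after 18 h at 37 °C, 50 rpm. MIC = lowest concentration with no detectable growth; mean of two independent runs (three if MIC < 10 µg/mL).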

[2] = Inhibition of Escherichia coli RNAP assessed as incorporation of [5,6-3H]UTP preincubated for 10 mins followed by DNA template and ATP, CTP, GTP, UTP, [5,6-3H]UTP addition measured after 10 mins by scintillation counting analysis
Method in brief: (§1)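 Purchased E. coli RNAP holoenzyme (1 unit, 0.5 µg) with 40 mM Tris-HCl pH 7.5, 150 mM KCl, 10 mM MgCl2, 10 mM DTT, 0.1% CHAPS, RNase inhibitor and compound in 2% DMSO final, preincubated 10 min at 25 °C. Reaction started with religated pcDNA3.1 template (3500 ng), 400 µM ATP/CTP/GTP, 100 µM UTP and 60 nCi [3H]-UTP, then run 10 min at 37 °C. TCA-precipitated RNA counted by scintillation and compared with DMSO controls.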

[3] = system: Staphylococcus aureus; test: Antibacterial activity against Staphylococcus aureus subsp. aureus Newman assessed as growth inhibiiton after 18 hrs; type: functional
Method in brief: (§2)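 Broth dilution in LB, start OD600 0.03, compounds predissolved in DMSO (max 1% final), serial dilutions 0.02–100 µg/mL tested in duplicate. Incubation 18 h, 37 °C, 50 rpm (200 rpm for PAO1). OD read at start and after incubation. MIC is the lowest concentration with no detectable growth. Values are means of two independent runs, three if MIC <10 µg/mL.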

[4] = system: Pseudomonas aeruginosa; test: Antibacterial activity against Pseudomonas aeruginosa PAO1 assessed as growth inhibiiton after 18 hrs; type: functional; conditions: PAO1, 18 h; method in brief: as §2
[5] = Antibacterial activity against Bacillus subtilis subsp. subtilis assessed as growth inhibiiton after 18 hrs; type: functional; method in brief: as §2
[6] = system: Escherichia coli; test: Antibacterial activity against Escherichia coli K-12 assessed as growth inhibiiton after 18 hrs; type: functional; conditions: K-12, 18 h; method in brief: as §2
[7] = system: Escherichia coli; test: Inhibition of Escherichia coli RNAP assessed as incorporation of [5,6-3H]UTP at 100 uM preincubated for 10 mins followed by DNA template and ATP, CTP, GTP, UTP, [5,6-3H]UTP addition measured after 10 mins by scintillation counting analysis relative to control; method in brief: as §1
[8] = system: Escherichia coli; test: Inhibition of Escherichia coli RNAP assessed as incorporation of [5,6-3H]UTP at 25 uM preincubated for 10 mins followed by DNA template and ATP, CTP, GTP, UTP, [5,6-3H]UTP addition measured after 10 mins by scintillation counting analysis relative to control; method in brief: as §1
[9] = system: Escherichia coli; test: Inhibition of Escherichia coli RNAP assessed as incorporation of [5,6-3H]UTP at 50 uM preincubated for 10 mins followed by DNA template and ATP, CTP, GTP, UTP, [5,6-3H]UTP addition measured after 10 mins by scintillation counting analysis relative to control; method in brief: as §1
[10] = system: Escherichia coli; test: Inhibition of RNAP in Escherichia coli expressing ToLC mutant assessed as reduction of RNA level at 100 uM after 40 mins by whole cell assay in presence of [3H]-uridine relative to control
Method in brief: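 E. coli TolC grown in LB. 3H-uridine (1 µCi/mL) added in log phase, 3 min before compound (100 µM, 0.5% DMSO). 300 µL culture harvested 40 min later and precipitated with 2 volumes of 10% TCA for 45 min at 4 °C. Precipitate collected on glass-fibre filters and radioactivity counted.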

[11] = system: Escherichia coli; test: Reduction of resistance frequencies in Escherichia coli expressing ToLC mutant at 2 x MIC after 16 hrs relative to rifampicin, myxopyronin; type: functional
Method in brief: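 E. coli TolC cell count per mL set by plating dilutions on LB agar and counting colonies. […] Resistance frequency derived from the threshold inoculum at which growth (resistance) appeared.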

Row | SMILES | MIC [1] [µg/mL] | IC50 [2] [µM] | pIC50 [2] | MIC [3] [µg/mL] | MIC [4] [µg/mL] | MIC [5] [µg/mL] | MIC [6] [µg/mL] | other results
1 | CCN(Cc1ccccc1)C(=O)Nc1cc(-c2ccc(C(F)(F)F)cc2)sc1C(=O)O | 21 (≈ 46.8 µM) | 51 | 4.29 | – | – | – | – | –
2 | CO[C@H]1/C=C/O[C@@]2(C)Oc3c(C)c(O)c4c(O)c(c(/C=N/N5CCN(C)CC5)c(O)c4c3C2=O)NC(=O)/C(C)=C\C=C\[C@H](C)[C@H](O)[C@@H](C)[C@@H](O)[C@@H](C)[C@H](OC(C)=O)[C@@H]1C [RIFAMPIN] | 5 (≈ 6.08 µM) | 0.03 | – | 0.02 (≈ 0.0243 µM) | 13 (≈ 15.8 µM) | 4.8 (≈ 5.83 µM) | 7 (≈ 8.51 µM) | –
3 | CCCCN(CCc1ccccc1)C(=O)Nc1cc(-c2ccc(Cl)c(Cl)c2)sc1C(=O)O | > 25 | 7 | – | – | – | – | – | –
4 | CCN(Cc1ccccc1)C(=O)Nc1cc(-c2ccc(C#N)cc2)sc1C(=O)O | 25 (≈ 61.7 µM) | 133 | 3.88 | – | – | – | – | –
5 | CCN(Cc1ccccc1)C(=O)Nc1cc(-c2ccccc2)sc1C(=O)O | 17 (≈ 44.7 µM) | 292 | 3.52 | – | – | – | – | –
6 | CCN(Cc1ccccc1)C(=O)Nc1cc(-c2ccc([N+](=O)[O-])cc2)sc1C(=O)O | 23 (≈ 54.1 µM) | 73 | 4.14 | – | – | – | – | –
7 | CC(C)NC(=O)Nc1cc(-c2ccc(Cl)c(Cl)c2)sc1C(=O)O | 15 (≈ 40.2 µM) | – | – | – | – | – | – | inhibition [7]: 26%
8 | CCN(Cc1ccccc1)C(=O)Nc1cc(-c2ccc(Cl)c(CCCCNC(=O)OC)c2)sc1C(=O)O | 25 (≈ 45.9 µM) | 20 | – | – | – | – | – | –
9 | CCN(Cc1ccccc1)C(=O)Nc1cc(-c2ccc(Cl)cc2)sc1C(=O)OC | > 25 | – | – | – | – | – | – | inhibition [8]: 2%
10 | CCCCCNC(=O)Nc1cc(-c2ccc(Cl)c(Cl)c2)sc1C(=O)O | 10 (≈ 24.9 µM) | 35 | – | > 25 | > 25 | 8 (≈ 19.9 µM) | > 25 | –
11 | CCCN(Cc1ccccc1)C(=O)Nc1cc(-c2ccc(Cl)c(Cl)c2)sc1C(=O)O | > 25 | 14 | – | – | – | – | – | –
12 | CCCCN(Cc1ccccc1)C(=O)Nc1cc(-c2ccc(Cl)c(Cl)c2)sc1C(=O)O | > 50 | 9 | – | > 50 | > 50 | > 50 | > 50 | –
13 | CN(Cc1ccccc1)C(=O)Nc1cc(-c2ccc(Cl)c(Cl)c2)sc1C(=O)O | 5 (≈ 11.5 µM) | – | – | – | – | – | – | inhibition [7]: 12%
14 | O=C(NCc1ccccc1)Nc1cc(-c2ccc(Cl)c(Cl)c2)sc1C(=O)O | 10 (≈ 23.7 µM) | 45 | – | – | – | – | – | –
15 | CCCCCCNC(=O)Nc1cc(-c2ccc(Cl)c(Cl)c2)sc1C(=O)O | > 25 | 19 | – | – | – | – | – | –
16 | CCN(Cc1ccccc1)C(=O)Nc1cc(-c2ccc(C)cc2)sc1C(=O)O | 21 (≈ 53.2 µM) | 137 | 3.86 | – | – | – | – | –
17 | O=C(Nc1ccccc1)Nc1sc2c(c1C(=O)O)CCCCCC2 | > 25 | – | – | – | – | – | – | inhibition [8]: 3%
18 | CCN(Cc1ccccc1)C(=O)Nc1cc(-c2cccc([N+](=O)[O-])c2)sc1C(=O)O | 22 (≈ 51.7 µM) | 80 | 4.1 | – | – | – | – | –
19 | CCCCNC(=O)Nc1cc(-c2ccc(Cl)c(Cl)c2)sc1C(=O)O | 13 (≈ 33.6 µM) | 91 | – | – | – | – | – | –
20 | CCN(Cc1ccccc1)C(=O)Nc1cc(-c2ccc(Cl)c(C(F)(F)F)c2)sc1C(=O)O | 12 (≈ 24.8 µM) | 21 | 4.68 | 5 (≈ 10.4 µM) | > 50 | 20 (≈ 41.4 µM) | > 50 | –

Row | SMILES | MIC [1] [µg/mL] | IC50 [2] [µM] | pIC50 [2] | MIC [3] [µg/mL] | MIC [4] [µg/mL] | MIC [5] [µg/mL] | MIC [6] [µg/mL] | other results
21 | CCN(C(=O)Nc1cc(-c2ccc(Cl)c(Cl)c2)sc1C(=O)O)c1ccccc1 | 16 (≈ 36.8 µM) | 36 | – | – | – | – | – | –
22 | CCOC(=O)c1c(NC(=O)Nc2ccccc2)sc2c1CCCCCC2 [UREIDOTHIOPHENE] | – | – | – | – | – | – | – | inhibition [9]: 2%
23 | CCCCN(C(=O)Nc1cc(-c2ccc(Cl)c(Cl)c2)sc1C(=O)O)c1ccccc1 | > 25 | 14 | – | – | – | – | – | –
24 | O=C(NCCc1ccccc1)Nc1cc(-c2ccc(Cl)c(Cl)c2)sc1C(=O)O | 8 (≈ 18.4 µM) | 26 | – | 6 (≈ 13.8 µM) | > 25 | 7 (≈ 16.1 µM) | > 25 | –
25 | CCN(Cc1ccccc1)C(=O)Nc1cc(-c2ccc(Cl)cc2)sc1C(=O)O | 11 (≈ 26.5 µM) | 75 | 4.12 | – | – | – | – | –
26 | CN(C(=O)Nc1cc(-c2ccc(Cl)c(Cl)c2)sc1C(=O)O)c1ccccc1 | 9 (≈ 21.4 µM) | 45 | – | – | – | – | – | –
27 | CCN(Cc1ccccc1)C(=O)Nc1cc(-c2ccc(OC)cc2)sc1C(=O)O | 15 (≈ 36.5 µM) | 240 | 3.62 | – | – | – | – | –
28 | CCN(Cc1ccccc1)C(=O)Nc1cc(-c2cccc(C(F)(F)F)c2)sc1C(=O)O | 38 (≈ 84.7 µM) | 53 | 4.28 | – | – | – | – | –
29 | CC(C)(C)OC(=O)c1c(NC(=O)Nc2ccccc2)sc2c1CCCCCC2 | 33 (≈ 82.4 µM) | – | – | – | – | – | – | inhibition [7]: 4%
30 | O=C(Nc1ccccc1)Nc1cc(-c2ccc(Cl)c(Cl)c2)sc1C(=O)O | 12 (≈ 29.5 µM) | 25 | – | 6 (≈ 14.7 µM) | > 50 | 12 (≈ 29.5 µM) | > 50 | –
31 | NC(=O)Nc1cc(-c2ccc(Cl)c(Cl)c2)sc1C(=O)O | > 25 | – | – | – | – | – | – | inhibition [7]: 26%
32 | CCCN(CCc1ccccc1)C(=O)Nc1cc(-c2ccc(Cl)c(Cl)c2)sc1C(=O)O | > 25 | 12 | – | – | – | – | – | –
33 | CCN(Cc1ccccc1)C(=O)Nc1cc(-c2cc(Cl)cc(Cl)c2)sc1C(=O)O | – | 25 | 4.6 | – | – | – | – | –
34 | CCN(Cc1ccccc1)C(=O)Nc1cc(-c2cc(Cl)ccc2Cl)sc1C(=O)O | 9 (≈ 20 µM) | 35 | 4.46 | – | – | – | – | –
35 | O=C(O)c1sc(-c2ccc(Cl)c(Cl)c2)cc1NC(=O)N(Cc1ccccc1)Cc1ccccc1 | > 25 | 6 | – | 3 (≈ 5.87 µM) | > 25 | > 25 | > 25 | –
36 | CCN(Cc1ccccc1)C(=O)Nc1cc(-c2ccc(OC(F)(F)F)cc2)sc1C(=O)O | 21 (≈ 45.2 µM) | 45 | 4.35 | 9 (≈ 19.4 µM) | > 100 | 20 (≈ 43.1 µM) | > 100 | –
37 | CCCC/C(C)=C/C=C(\C)C(=O)c1c(O)cc([C@H](C)CC/C=C/NC(=O)OC)oc1=O [MYXOPYRONIN B] | 0.8 (≈ 1.85 µM) | 0.35 | – | 0.5 (≈ 1.16 µM) | > 25 | 0.9 (≈ 2.09 µM) | > 25 | –
38 | CCN(Cc1ccccc1)C(=O)Nc1cc(-c2ccc(Cl)c(Cl)c2)sc1C(=O)O | 10 (≈ 22.3 µM) | 22 | 4.66 | 8 (≈ 17.8 µM) | > 25 | 11 (≈ 24.5 µM) | > 25 | inhibition [10]: 60%
39 | CCN(Cc1ccccc1)C(=O)Nc1cc(-c2ccc(Cl)cc2Cl)sc1C(=O)O | 8 (≈ 17.8 µM) | 32 | 4.49 | 12 (≈ 26.7 µM) | > 50 | 10 (≈ 22.3 µM) | > 50 | –
40 | CCN(Cc1ccccc1)C(=O)Nc1cc(-c2cccc(Cl)c2)sc1C(=O)O | 9 (≈ 21.7 µM) | 72 | 4.14 | 21 (≈ 50.6 µM) | > 100 | 12 (≈ 28.9 µM) | > 100 | fold change (FC) [11]: >500
